Reference: ChEMBL document CHEMBL1142136, “Contribution of target gene mutations and efflux to decreased susceptibility of Salmonella enterica serovar typhimurium to fluoroquinolones and other antimicrobials” (2007)

How the values were obtained:
Type in all cases: functional, Salmonella enterica subsp. enterica serovar Typhimurium
[1] = test system: Salmonella typhimurium; test: Antimicrobial activity against Salmonella enterica serovar Typhimurium CHS38 acrAB::Kan with GyrA D87G mutation
Method in brief: (§1)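 MICs measured by broth microdilution on the Sensititre automated system and interpreted by CLSI broth microdilution standards. Ciprofloxacin was also tested by agar dilution, widening the range to 0.0075–128 μg/ml. Quality control strains were E. coli ATCC 25922 and 35218, E. faecalis ATCC 29212, S. aureus ATCC 29213 and P. aeruginosa ATCC 27853.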

[2] = test system: Salmonella typhimurium; test: Antimicrobial activity against Salmonella enterica serovar Typhimurium CHS14 acrAB::Kan with GyrA D87G mutation; method in brief: as §1
[3] = test system: Salmonella typhimurium; test: Antimicrobial activity against Salmonella enterica serovar Typhimurium CS3 gyrA+ with GyrA S83F, D87N, ParC S80I mutation; method in brief: as §1
[4] = test system: Salmonella typhimurium; test: Antimicrobial activity against Salmonella enterica serovar Typhimurium CS3 tolC::Kan with GyrA S83F, D87N, parC S80I mutation; method in brief: as §1
[5] = test system: Salmonella typhimurium; test: Antimicrobial activity against Salmonella enterica serovar Typhimurium S21 acrAB::Kan
Method in brief: (§2)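 MICs by automated broth microdilution panels, interpreted to CLSI broth microdilution standards. Ciprofloxacin additionally tested by agar dilution across 0.0075 to 128 μg/ml. Quality control strains: E. coli ATCC 25922 and 35218, Enterococcus faecalis ATCC 29212, S. aureus ATCC 29213, P. aeruginosa ATCC 27853. Test strains are kanamycin-marked deletion mutants of ground-beef isolate S21.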

[6] = test system: Salmonella typhimurium; test: Antimicrobial activity against Salmonella enterica serovar Typhimurium CS1 acrAB::Kan with GyrA S83F, D87N, ParC S80I mutation; method in brief: as §1
[7] = test system: Salmonella typhimurium; test: Antimicrobial activity against Salmonella enterica serovar Typhimurium CHS38 tolC::Kan with GyrA D87G mutation; method in brief: as §1
[8] = test system: Salmonella typhimurium; test: Antimicrobial activity against Salmonella enterica serovar Typhimurium CS1 gyrA+ with GyrA S83F, D87N, ParC S80I mutation; method in brief: as §1
[9] = test system: Salmonella typhimurium; test: Antimicrobial activity against Salmonella enterica serovar Typhimurium CS3 acrAB::Kan with GyrA S83F, D87N, ParC S80I mutation; method in brief: as §1
[10] = test system: Salmonella typhimurium; test: Antimicrobial activity against Salmonella enterica serovar Typhimurium CS1 tolC::Kan with GyrA S83F, D87N, ParC S80I mutation; method in brief: as §1
[11] = test system: Salmonella typhimurium; test: Antimicrobial activity against Salmonella enterica serovar Typhimurium CHS14 with GyrA D87G mutation; method in brief: as §1
[12] = test system: Salmonella typhimurium; test: Antimicrobial activity against Salmonella enterica serovar Typhimurium CHS14 tolC::Kan with GyrA D87G mutant; method in brief: as §1
[13] = test system: Salmonella typhimurium; test: Antimicrobial activity against Salmonella enterica serovar Typhimurium CS3 with GyrA S83F, D87N, ParC S80I mutation; method in brief: as §1
[14] = test system: Salmonella typhimurium; test: Antimicrobial activity against Salmonella enterica serovar Typhimurium CS9 with GyrA S83F, D87N, ParC S80I mutation; method in brief: as §1
[15] = test system: Salmonella typhimurium; test: Antimicrobial activity against Salmonella enterica serovar Typhimurium CS9 acrAB::Kan with GyrA S83F, D87N, ParC S80I mutation; method in brief: as §1
[16] = test system: Salmonella typhimurium; test: Antimicrobial activity against Salmonella enterica serovar Typhimurium CS9 tolC::Kan with GyrA S83F, D87N, ParC S80I mutation; method in brief: as §1
[17] = test system: Salmonella typhimurium; test: Antimicrobial activity against Salmonella enterica serovar Typhimurium S21-1 gyrA+; method in brief: as §1
[18] = test system: Salmonella typhimurium; test: Antimicrobial activity against Salmonella enterica serovar Typhimurium CHS18 with GyrA S38F mutation; method in brief: as §1
[19] = test system: Salmonella typhimurium; test: Antimicrobial activity against Salmonella enterica serovar Typhimurium CHS18 gyrA+ with GyrA S38F mutation; method in brief: as §1
[20] = test system: Salmonella typhimurium; test: Antimicrobial activity against Salmonella enterica serovar Typhimurium S21-4 acrAB::Kan with GyrA S83F, ParC S80I mutation; method in brief: as §1
[21] = test system: Salmonella typhimurium; test: Antimicrobial activity against Salmonella enterica serovar Typhimurium CHS38 gyrA+ with GyrA D87G mutation; method in brief: as §1
[22] = test system: Salmonella typhimurium; test: Antimicrobial activity against Salmonella enterica serovar Typhimurium CHS38 with GyrA D87G mutation; method in brief: as §1
[23] = test system: Salmonella typhimurium; test: Antimicrobial activity against Salmonella enterica serovar Typhimurium S21 gyrA+; method in brief: as §1
[24] = test system: Salmonella typhimurium; test: Antimicrobial activity against Salmonella enterica serovar Typhimurium CHS14 gyrA+ with GyrA D87G mutation; method in brief: as §1
[25] = test system: Salmonella typhimurium; test: Antimicrobial activity against Salmonella enterica serovar Typhimurium S21 tolC::Kan; method in brief: as §2
[26] = test system: Salmonella typhimurium; test: Antimicrobial activity against Salmonella enterica serovar Typhimurium CHS18 tolC::Kan with GyrA S38F mutation; method in brief: as §1
[27] = test system: Salmonella typhimurium; test: Antimicrobial activity against Salmonella enterica serovar Typhimurium CS9 gyrA+ with GyrA S83F, D87N, ParC S80I mutation; method in brief: as §1
[28] = test system: Salmonella typhimurium; test: Antimicrobial activity against Salmonella enterica serovar Typhimurium CS1 with GyrA S83F, D87N, ParC S80I mutation; method in brief: as §1
[29] = test system: Salmonella typhimurium; test: Antimicrobial activity against Salmonella enterica serovar Typhimurium S21; method in brief: as §1
[30] = test system: Salmonella typhimurium; test: Antimicrobial activity against Salmonella enterica serovar Typhimurium CHS18 acrAB::Kan with GyrA S38F mutation; method in brief: as §1
[31] = test system: Salmonella typhimurium; test: Antimicrobial activity against Salmonella enterica serovar Typhimurium S21-3 gyrA+ with ParC S80I mutation; method in brief: as §1
[32] = test system: Salmonella typhimurium; test: Antimicrobial activity against Salmonella enterica serovar Typhimurium S21-3 with GyrA S83F, ParC S80I mutation; method in brief: as §1
[33] = test system: Salmonella typhimurium; test: Antimicrobial activity against Salmonella enterica serovar Typhimurium S21-4 tolC::Kan with GyrA S83F, ParC S80I mutation; method in brief: as §1
[34] = test system: Salmonella typhimurium; test: Antimicrobial activity against Salmonella enterica serovar Typhimurium S21-2 with GyrA S83F, ParC S80I mutation; method in brief: as §1
[35] = test system: Salmonella typhimurium; test: Antimicrobial activity against Salmonella enterica serovar Typhimurium S21-4 gyrA+ with ParC S80I mutation; method in brief: as §1
[36] = test system: Salmonella typhimurium; test: Antimicrobial activity against Salmonella enterica serovar Typhimurium S21-2 gyrA+ with ParC S80I mutation; method in brief: as §1
[37] = test system: Salmonella typhimurium; test: Antimicrobial activity against Salmonella enterica serovar Typhimurium S21-1 GyrA S83F mutant; method in brief: as §1
[38] = test system: Salmonella typhimurium; test: Antimicrobial activity against Salmonella enterica serovar Typhimurium S21-4 with GyrA S83F, ParC S80I mutation; method in brief: as §1
[39] = test system: Salmonella typhimurium; test: Antimicrobial activity against Salmonella enterica serovar Typhimurium S21-2 tolC::Kan with GyrA S83F, ParC S80I mutation; method in brief: as §1
[40] = test system: Salmonella typhimurium; test: Antimicrobial activity against Salmonella enterica serovar Typhimurium S21-3 acrAB::Kan with GyrA S83F, ParC S80I mutation; method in brief: as §1
[41] = test system: Salmonella typhimurium; test: Antimicrobial activity against Salmonella enterica serovar Typhimurium S21-2 acrAB::Kan with GyrA S83F, ParC S80I mutation; method in brief: as §1
[42] = test system: Salmonella typhimurium; test: Antimicrobial activity against Salmonella enterica serovar Typhimurium S21-3 tolC::Kan with GyrA S83F, ParC S80I mutation; method in brief: as §1

Measured: MIC

NC[C@H]1O[C@H](O[C@H]2[C@H](O)[C@@H](O[C@H]3O[C@H](CO)[C@@H](O)[C@H](N)[C@H]3O)[C@H](N)C[C@@H]2N)[C@H](O)[C@@H](O)[C@@H]1O [KANAMYCIN]
8 µg/mL: [18] | [22]
< 8 µg/mL: [11] | [13] | [14] | [17] | [23] | [28] | [29]
not listed: [31] | [32] | [33] | [34] | [35] | [36] | [37] | [38] | [39] | [40] | [41] | [42]
> 64 µg/mL: all other assays above

CN(C)[C@@H]1C(O)=C(C(N)=O)C(=O)[C@@]2(O)C(O)=C3C(=O)c4c(O)cccc4[C@@](C)(O)[C@H]3C[C@@H]12 [TETRACYCLINE]
32 µg/mL: [4] | [10] | [37] | [16] | [17] | [21] | [22]
8 µg/mL: [33]
16 µg/mL: [1] | [7]
4 µg/mL: [18] | [19] | [26] | [30]
< 4 µg/mL: [5] | [23] | [25] | [29]
not listed: [20] | [39] | [40] | [41] | [42]
> 32 µg/mL: all other assays above

CC(=O)OCC1=C(C(=O)O)N2C(=O)[C@@H](NC(=O)Cc3cccs3)[C@H]2SC1 [CEPHALOTHIN]
< 2 µg/mL: [2] | [5] | [12] | [23] | [24] | [25] | [29]
> 32 µg/mL: [31] | [32] | [34] | [35] | [36] | [38]
4 µg/mL: [11] | [18] | [19]
16 µg/mL: [13] | [14] | [21] | [28]
2 µg/mL: [26] | [30]
8 µg/mL: all other assays above
